# Experiment: Toxicity liver stage against HepG2, at 10uM
# Type: cell-based
# Design: test concentration 10 uM, cell line HepG2-A16-CD81EGFP
# Conditions: human, HepG2-A16-CD81EGFP cells; read-out: INHIBITION
# Summary of the method: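 Uninfected HepG2-A16-CD81EGFP cells, 3 × 10^3 per well, 1536-well, plated on prespotted compound at 10 μM final, parasite-free screening media added to match infected plates; puromycin 10 μM positive, DMSO 0.5% negative; run in parallel with 48 h PbLuc assay at 37 °C, 5% CO2; viability by CellTiter-Glo luminescence, normalized to controls.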
row,Structure (SMILES),cytotoxicity at 10 µM [%]
1,CS(=O)(=O)N1CCCN(CCCSCc2ccccc2)CC1,-2.35
2,O=c1[nH]c2ccccc2c2c1CCO2,6.9
3,Cc1ccc(C(=O)N2CCN3C[C@H](Oc4cccnc4)C[C@H]3C2)cn1,4.66
4,CCn1cc(S(=O)(=O)N2CCN(S(=O)(=O)c3ccc(Br)s3)CC2)c(C)n1,4.64
5,O=S1(=O)NCC2(CCN(Cc3ccc(Cl)s3)C2)Oc2ncccc21 (stereo unspecified),4.65
6,Cc1cc(C)cc(CN2C[C@H]3COC[C@H](N4CCN(C)CC4)[C@H]3C2)c1,-93.7
7,Cc1nc(C)n(CC2CCCN2Cc2nc(C3CC3)no2)n1 (stereo unspecified),-12.5
8,O=C(NCc1ccnc(O)c1)NCC1CCCC1,3.57
9,CN1CCC(NC(=O)c2cc(Cl)cc(Br)c2O)C1=O (stereo unspecified),4.84
10,COCc1ccc(C(=O)N2CC[C@@](O)(COC)C(C)(C)C2)o1,-2.69
11,Cc1nc(NC(C)C)nc2c1CN(Cc1cccs1)CC2,0.718
12,O=S(=O)(Cc1ccc(F)cc1)NCc1ccco1,14.1
13,Cc1cc(NCCN)nc2ccccc12,2.09
14,CC(=O)N1CCN(Cc2csc(-c3cnn(C)c3)n2)CC1,-1.78
15,CCOc1ncnc2c1CCN(S(=O)(=O)C1CC1)CC2,3.42
16,COC(=O)c1ccc2ccn(CC3CCCN(C)C3)c(=O)c2c1 (stereo unspecified),-16.1
17,CC(C#N)CNC(=O)Nc1ccc(-c2ccc[nH]2)cc1 (stereo unspecified),1.2
18,Cn1nccc1-c1ncc2c(c1C(=O)O)CCN(Cc1ccccc1)C2,9.97
19,O=C(c1ccoc1)N1CCC2(CCC(=O)N2Cc2ccncc2)CC1,-1
20,Cc1cccc(CN2CCC3(CCN(c4ccccn4)C3)C2=O)c1 (stereo unspecified),9.3
21,CNC(=O)NC(=O)CN1CCCC(Cc2ccccc2OC)C1 (stereo unspecified),4.95
22,COc1ccc(CNC2CCN(CCc3ccncc3)CC2)cc1O,-10.5
23,O=C(CCCOc1ccc(F)cc1F)N1CCCC1Cn1cccn1 (stereo unspecified),-5.67

row,Structure (SMILES),cytotoxicity at 10 µM [%]
1,CN(Cc1ccco1)C1COC2(CCN(Cc3nccs3)CC2)C1 (stereo unspecified),2.93
2,Cc1nn2cccnc2c1C(=O)N1CCCC(n2cccn2)C1 (stereo unspecified),-35.9
3,Cc1cc(C)n(C2CCCN(C(=O)c3c[nH]c(=O)c(Cl)c3)C2)n1 (stereo unspecified),-5.03
4,Cn1ccc(C2CCCCCN2C(=O)c2cccnc2)n1 (stereo unspecified),6.16
5,OCC1CCCN1c1cc(NCc2cc3ccccc3o2)ncn1 (stereo unspecified),7.53
6,Cc1cnc(CCNC(=O)C2CN(C(=O)Cc3ccc(F)cc3)C2)s1,0.82
7,OC(CNCCn1cccn1)c1ccc(F)c(F)c1 (stereo unspecified),2.05
8,Cc1ccc(CN(CC(=O)NCC2CCOC2)c2ccc(F)cc2)o1 (stereo unspecified),9.83
9,Cc1ccc(-c2ccc(C(=O)NCCS(N)(=O)=O)c(F)c2)cc1,11.3
10,O=C1[C@H]2CN(C3CCOCC3)C[C@H]2CN1Cc1cccnc1,-127
11,Cc1ccc(NC2CCN(C(=O)c3ccc(C(N)=O)s3)CC2)nn1,1.8
12,CC(=O)NC1CCCN(Cc2ccc(OCc3ccccn3)cc2)C1 (stereo unspecified),1.41
13,Cn1cc(C(=O)Nc2cccc(Oc3ccncc3)c2)ccc1=O,-1.21
14,COc1ccc(OCCN(C)Cc2nc3c(cnn3C)c(=O)[nH]2)cc1,-4.03
15,CNc1cc(C)nc(C2CN(Cc3ccc(Cl)cn3)CCO2)c1 (stereo unspecified),-26.2
16,CCN(Cc1noc(CC(C)C)n1)Cc1cccc(F)c1O,-44
17,COCC(=O)N(CCC(=O)OC)CC1CCCO1 (stereo unspecified),1.74
18,CN(CCn1cccn1)S(=O)(=O)c1cccc(Cl)c1C#N,3.45
19,CC(CNC(=O)Nc1cn[nH]c1)N1CCCC1 (stereo unspecified),-7.32
20,CCC(=O)N(CC)CCc1nccs1,9.66
21,CC(C)(C)Cc1noc2ncc(C(=O)N3CCSCC3)cc12,-0.779
22,c1ccc(-n2cnnc2CCCN2CCOCC2)cc1,-1.16
23,CC(O)CN1CCN(C(=O)c2ccc(N3CCCC3)nn2)CC1 (stereo unspecified),-17.3

row,Structure (SMILES),cytotoxicity at 10 µM [%]
1,CC(C)c1nnc2n1CCN(Cc1cc(Cl)c3c(c1)OCO3)C2,0.0723
2,COCC1CC2(CCN(C(=O)c3ccc(C)nc3)CC2)CO1 (stereo unspecified),-127
3,COCCNc1nc(N2CCOCC2)nc2nccnc12,4.09
4,COc1ccccc1CN1C[C@@H]2CN(Cc3cccnc3)CCO[C@@H]2C1,12.3
5,Cc1nn(C)cc1S(=O)(=O)N[C@@H]1CCC[C@@H](n2ccnc2)[C@@H]1O,0.651
6,CS(=O)(=O)N1C[C@H]2CC[C@@H](C1)N(Cc1ccc3nsnc3c1)C2,3.18
7,CC(NC(=O)C1CCCC1)c1nncn1C(C)C (stereo unspecified),6.89
8,Cc1noc(-c2cnc(NC(C)C)nc2-c2ccco2)c1C,-0.275
9,O=C(CCOc1ccccc1)N1CCCC(c2ncc[nH]2)C1 (stereo unspecified),-2.68
10,N#Cc1cc(S(N)(=O)=O)ccc1NC1CCc2c(F)cccc21 (stereo unspecified),-12.4
11,O=C1OC2(CCNCC2)CN1CC(=O)N1CCCC1c1ccco1 (stereo unspecified),-14.6
12,CCc1nc(CCNC(=O)Nc2ccc(C(=O)NC)cc2C)cs1,27.7
13,O=C([C@H]1CN(Cc2nccs2)C[C@H]2OCC[C@@H]12)N1CCCC1,-94.1
14,CCn1nc(C)c2nnn(CC(=O)Nc3ccc(C)cc3)c(=O)c21,8.49
15,CC(=O)N1CCN(C(=O)CN2CCc3c(ncn3C3CC3)C2)CC1,3.3
16,CC(C)S(=O)(=O)NCC1CCCN(C(=O)c2ccc(Cl)cc2)C1 (stereo unspecified),-3.44
17,Cc1ccc2c(c1)C(NC(=O)C1CCN(S(C)(=O)=O)CC1)CC(C)(C)O2 (stereo unspecified),2.22
18,Cc1ncsc1CCN1CCC(N(C)Cc2noc(C(C)C)n2)C1 (stereo unspecified),2.17
19,COc1ccc(CN2C[C@@H]3CN(Cc4ccoc4)C[C@@H]3C2=O)cc1,-8.37
20,CCC(O)CN1CCN(C(=O)c2ccn(-c3cccc(F)c3)n2)CC1 (stereo unspecified),-1.65
21,Cc1nc2ccc(C(=O)N3CC[C@H](O)[C@@H](N4CCOCC4)CC3)cc2[nH]1,-8.32
22,O=S(=O)(c1cccs1)N1Cc2nc(COCC3CC3)oc2C1,-109
23,CC(=O)N1CCN(c2cnnc(N3CCCC3)c2)CC1,8.19

row,Structure (SMILES),cytotoxicity at 10 µM [%]
1,CN(CC(F)(F)F)C(=O)CNC(=O)N1CCC(N2CCCC2)C1 (stereo unspecified),3.72
2,Cc1cc(C(=O)NC(C)Cc2ccccc2Cl)n(C)n1 (stereo unspecified),2.8
3,CC(NC(=O)CCc1nc(-c2nnc[nH]2)no1)c1ccc(F)cc1F (stereo unspecified),-2.05
4,COc1cccc(-c2cnc(C3CCNCC3)cn2)c1,-30.4
5,O=C(NCCn1ccnc1)c1cc(F)cc(Br)c1,-1.62
6,Cc1ncnc2c1CCN(C(=O)c1ccnnc1)CC2,9.9
7,COc1cccc(CN2CCCCCC2c2cccc(C)c2)c1O (stereo unspecified),7.6
8,Cc1nc(C2CCNCC2)cc(N(C)Cc2cc3cc(F)ccc3[nH]2)n1,-10.7
9,Cc1csc(N2CCCN(C(=O)c3ccsc3)CC2)n1,5.28
10,CN(Cc1ccc2c(c1)OCCO2)Cc1nc2c(cnn2C)c(=O)[nH]1,-4.45
11,Cn1cc(CN2CC[C@H]3C[C@@H](c4nc(C5CC5)cs4)O[C@@H]3C2)cn1,8.84
12,Cc1nc(NC(=O)CCOCC(F)(F)F)ccc1Br,6.27
13,Cc1nc(C)n(CC2CCCN(CCC(=O)NC3CCCCC3)C2)n1 (stereo unspecified),-3.39
14,CC(C)c1ncncc1C(=O)N1CCCN(Cc2ccccc2)CC1,-6.9
15,Cc1ccc(-c2ccnc3cc(CC(=O)N4CCN(C)CC4)nn23)cc1,-1.72
16,Cn1nc(CN2CCCCC2)c2c1CN(C(=O)c1ccccc1)C2,4.83
17,CN1CC(=O)N(c2ccsc2)CC12CCN(C(=O)CC1CCCC1)C2 (stereo unspecified),-77.3
18,COCC(=O)Nc1ccc(Oc2ccsc2C(=O)O)cc1,8.12
19,CC(C)CC(NC(=O)c1ccn(C)c(=O)c1)c1cccs1 (stereo unspecified),1.67
20,CC(=O)N1CCN(CCNC(=O)NC(C)Cn2ccnc2)CC1 (stereo unspecified),5.74
21,CC(NCc1cnc(N2CCN(C)CC2)nc1)c1ccc(F)cc1 (stereo unspecified),-5.26
22,Cc1ccc(NC2CCN(C(=O)c3cncnc3C)CC2)nn1,-3.04
23,CC1CCc2nc(O)c(C(=O)NCc3ccccc3F)cc2C1 (stereo unspecified),4.47

row,Structure (SMILES),cytotoxicity at 10 µM [%]
1,N#Cc1ccc(CN2C(=O)c3ccccc3CS2(=O)=O)cc1,-4.17
2,NC(=O)c1cc(NC(=O)NCCc2cc(F)cc(F)c2)ccc1F,-9.58
3,Cc1cc(-c2nn(C)c(Cl)c2CN2CCOC(C(=O)O)C2)no1 (stereo unspecified),4.04
4,CC(C)N1[C@H](CN2CCCC2)C[C@@H]2CN(C(=O)c3ccoc3)CC[C@@H]21,-135
5,CN(Cc1csc(-c2ccccc2)n1)C(=O)CCNS(C)(=O)=O,0.571
6,Cc1cc(C)n(-c2ccc(C(=O)NCc3cncn3CC(C)C)cc2)n1,-4.04
7,CC1(C)CC1(C(=O)N1CC(c2cccnc2)C1)c1ccc(F)cc1 (stereo unspecified),-9.41
8,Cc1ccccc1CSCCn1nc2ccccn2c1=O,2.57
9,Cc1ocnc1C(=O)N(C)[C@@H]1CCC[C@@H](N2CCCC2)[C@@H]1O,-3.7
10,CCN(CC1CN(CCc2ccccn2)CCO1)c1cccnn1 (stereo unspecified),-6
11,COc1ccc(C2CCCCCN2S(C)(=O)=O)cc1 (stereo unspecified),3.86
12,CC1(C(=O)N2CCOCC2)CNCCO1 (stereo unspecified),1.2
13,CCCc1nc(CN2CCOC(Cn3cncn3)C2)cs1 (stereo unspecified),-8.44
14,O=C(Cc1ccc2c(c1)CCO2)N1CCCC(n2cccn2)C1 (stereo unspecified),5.67
15,CN(C)C[C@@H]1CN(C(=O)Cc2ccccc2)C[C@@H]1CO,-1.07
16,CC(=O)N1CCC(n2ccc(-c3cnc(N4CCOCC4)nc3)n2)CC1,-10.4
17,COc1ccc2ncn(Cc3ncc[nH]3)c(=O)c2c1,-11
18,Cc1cc(NCC(=O)N(C)Cc2cccs2)c(C(N)=O)cc1F,0.83
19,Cn1cnc2c1CCN(CC(=O)N(Cc1ccsc1)C1CC1)C2,-0.157

# Reference: ChEMBL document CHEMBL4513216, “Probing the Open Global Health Chemical Diversity Library for Multistage-Active Starting Points for Next-Generation Antimalarials” (ACS Infect Dis, 2020)
